Calls of active or inactive are those of the source. The calls are words filed in the database; no cut-off is given here.
Assays:
Rattus norvegicus [1] = assay: Antihyperlipidemic activity in Charles-Foster rat assessed as reversal of triton-induced increase in plasma phospholipid level at 100 mg/kg, po after 18 hrs relative to control; assay type: functional
How it was run: (§1)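 Male adult Charles Foster rats (200-225 g), 6 per group; triton WR-1339 400 mg/kg i.p. plus oral test agent in 0.2% gum acacia suspension, given together, diet withdrawn. After 18 h, retro-orbital EDTA blood was centrifuged 2500 g, 4 °C, 10 min; plasma was diluted 1:3 in saline and TC, PL and TG were assayed enzymatically (mg/dl). Mean ± SD; Student's t-test.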

Rattus norvegicus [2] = assay: Antihyperlipidemic activity in Charles-Foster rat assessed as reversal of triton-induced increase in plasma total cholesterol level at 100 mg/kg, po after 18 hrs relative to triton-treated control; assay type: functional; how it was run: as §1
Rattus norvegicus [3] = assay: Antihyperlipidemic activity in Charles-Foster rat assessed as reversal of triton-induced increase in plasma total cholesterol level at 100 mg/kg, po after 18 hrs relative to control; assay type: functional; how it was run: as §1
[4] = Antioxidant activity assessed as inhibition of microsomal lipid peroxidation at 200 ug/mL by spectrophotometric analysis relative to control; assay type: functional
[5] = Antioxidant activity assessed as inhibition of hydroxyl radical generation at 200 ug/mL after 90 mins by spectrophotometric analysis relative to control; assay type: functional
How it was run: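 Hydroxyl radicals were generated non-enzymically from deoxyribose (2.8 mM), FeSO4 (2 mM), sodium ascorbate (2.0 mM) and H2O2 (2.8 mM) in KH2PO4 buffer pH 7.4, 2.5 mL final, with or without agent at 200 µg/ml, for 90 min at 37 °C. MDA was read spectrophotometrically by the thiobarbituric acid method against reference samples and reagent blanks.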

[6] = Antioxidant activity assessed as inhibition of superoxide anion generation at 200 ug/mL after 30 mins by NBT reduction assay relative to control; assay type: functional
How it was run: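 Superoxide was generated by xanthine, xanthine oxidase (0.04 U) and nitroblue tetrazolium in 100 mM phosphate buffer pH 8.2, with or without agent at 200 µg/ml, for 30 min at 37 °C. Stopped with glacial acetic acid; formazan read at 560 nm, and % inhibition derived using ε 7.2 × 10³ M⁻¹cm⁻¹.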

Rattus norvegicus [7] = assay: Antihyperlipidemic activity in triton-induced Charles-Foster rat assessed as increase in plasma lecithin cholesterol acyltransferase activity at 100 mg/kg, po after 18 hrs by colorimetric assay; assay type: functional, organism-based; parameters: dose 100 mg/kg
Rattus norvegicus [8] = assay: Antihyperlipidemic activity in Charles-Foster rat assessed as reversal of triton-induced decrease in HDL level at 100 mg/kg, po after 18 hrs; assay type: functional, organism-based; parameters: dose 100 mg/kg
How it was run: (§2)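 Triton WR-1339 (400 mg/kg i.p.) hyperlipidemic male Charles Foster rats dosed 100 mg/kg p.o. for 18 h, 6/group. Serum was fractionated into VLDL, LDL and HDL by polyanionic precipitation and lipoprotein cholesterol measured. Mean ± SD; Student's t-test against triton group.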

Rattus norvegicus [9] = assay: Antihyperlipidemic activity in Charles-Foster rat assessed as reversal of triton-induced increase in LDL level at 100 mg/kg, po after 18 hrs; assay type: functional, organism-based; parameters: dose 100 mg/kg; how it was run: as §2
Rattus norvegicus [10] = assay: Antihyperlipidemic activity in Charles-Foster rat assessed as reversal of triton-induced increase in VLDL level at 100 mg/kg, po after 18 hrs; assay type: functional, organism-based; parameters: dose 100 mg/kg; how it was run: as §2
Rattus norvegicus [11] = assay: Antihyperlipidemic activity in Charles-Foster rat assessed as reversal of triton-induced increase in plasma triglyceride level at 150 mg/kg, po after 18 hrs relative to triton-treated control; assay type: functional
How it was run: (§3)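 Dose-response in triton WR-1339 (400 mg/kg i.p.) hyperlipidemic male Charles Foster rats given oral agent at 50, 100 or 150 mg/kg in gum acacia suspension for 18 h, 6 rats/group. Plasma TC, PL and TG were measured enzymatically. Pooled data as mean ± SD; triton versus triton-plus-agent groups compared by t-test.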

Rattus norvegicus [12] = assay: Antihyperlipidemic activity in Charles-Foster rat assessed as reversal of triton-induced increase in plasma triglyceride level at 50 mg/kg, po after 18 hrs relative to triton-treated control; assay type: functional; how it was run: as §3
Rattus norvegicus [13] = assay: Antihyperlipidemic activity in Charles-Foster rat assessed as reversal of triton-induced increase in plasma phospholipid level at 150 mg/kg, po after 18 hrs relative to triton-treated control; assay type: functional; how it was run: as §3
Rattus norvegicus [14] = assay: Antihyperlipidemic activity in Charles-Foster rat assessed as reversal of triton-induced increase in plasma phospholipid level at 50 mg/kg, po after 18 hrs relative to triton-treated control; assay type: functional; how it was run: as §3
Rattus norvegicus [15] = assay: Antihyperlipidemic activity in Charles-Foster rat assessed as reversal of triton-induced increase in plasma total cholesterol level at 150 mg/kg, po after 18 hrs relative to triton-treated control; assay type: functional; how it was run: as §3
Rattus norvegicus [16] = assay: Antihyperlipidemic activity in Charles-Foster rat assessed as reversal of triton-induced increase in plasma total cholesterol level at 50 mg/kg, po after 18 hrs relative to triton-treated control; assay type: functional; how it was run: as §3
Rattus norvegicus [17] = assay: Antihyperlipidemic activity in Charles-Foster rat assessed as post heparin lipolytic activity at 100 mg/kg, po after 18 hrs by spectrophotometric analysis relative to triton-treated control; assay type: functional
How it was run: (§4)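 Male adult Charles Foster rats (200-225 g), 6 per group. Triton WR-1339 400 mg/kg i.p.; test agent 100 mg/kg p.o. as gum acacia (0.2% w/v) suspension in water, given simultaneously, diet withdrawn; vehicle to control and triton groups. At 18 h under thiopentone (50 mg/kg), retro-orbital blood collected into EDTA and plasma separated. Post-heparin lipolytic activity read spectrophotometrically as nmol free fatty acid/h/ml plasma; mean ± SD; Student's t-test.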

Rattus norvegicus [18] = assay: Antihyperlipidemic activity in Charles-Foster rat assessed as post heparin lipolytic activity at 100 mg/kg, po after 18 hrs by spectrophotometric analysis relative to control; assay type: functional; how it was run: as §4
Rattus norvegicus [19] = assay: Antihyperlipidemic activity in Charles-Foster rat assessed as reversal of triton-induced increase in plasma triglyceride level at 100 mg/kg, po after 18 hrs relative to triton-treated control; assay type: functional; how it was run: as §1
Rattus norvegicus [20] = assay: Antihyperlipidemic activity in Charles-Foster rat assessed as reversal of triton-induced increase in plasma triglyceride level at 100 mg/kg, po after 18 hrs relative to control; assay type: functional; how it was run: as §1
Rattus norvegicus [21] = assay: Antihyperlipidemic activity in Charles-Foster rat assessed as reversal of triton-induced increase in plasma phospholipid level at 100 mg/kg, po after 18 hrs relative to triton-treated control; assay type: functional; how it was run: as §1
Rattus norvegicus [22] = assay: Antihyperlipidemic activity in po dosed Charles-Foster rat assessed as reversal of triton-induced increase in plasma triglyceride level after 18 hrs; assay type: functional, organism-based; how it was run: as §1
Rattus norvegicus [23] = assay: Antihyperlipidemic activity in po dosed Charles-Foster rat assessed as reversal of triton-induced increase in plasma phospholipid level after 18 hrs; assay type: functional, organism-based; how it was run: as §1
Rattus norvegicus [24] = assay: Antihyperlipidemic activity in po dosed Charles-Foster rat assessed as reversal of triton-induced increase in plasma total cholesterol level after 18 hrs; assay type: functional, organism-based; how it was run: as §1

Compound	Activity (Rattus norvegicus [1])	Activity (Rattus norvegicus [2])	Activity (Rattus norvegicus [3])	inhibition [4]	inhibition [6]	Activity (Rattus norvegicus [7])	Activity (Rattus norvegicus [8])	Activity (Rattus norvegicus [9])	Activity (Rattus norvegicus [10])	Activity (Rattus norvegicus [11])	Activity (Rattus norvegicus [12])	Activity (Rattus norvegicus [13])	Activity (Rattus norvegicus [14])	Activity (Rattus norvegicus [15])	Activity (Rattus norvegicus [16])	Activity (Rattus norvegicus [17])	Activity (Rattus norvegicus [18])	Activity (Rattus norvegicus [19])	Activity (Rattus norvegicus [20])	Activity (Rattus norvegicus [21])	also measured
COc1ccc(C(=O)c2cc3cc(C(c4c[nH]c5ccc(OC)cc45)c4c[nH]c5ccc(OC)cc45)cc(C)c3o2)cc1	159.29 mg/dL	-23%	141.84 mg/dL	31%	33%	Active	Active	Active	Active	-25%	-16%	-24%	-17%	-25%	-15%	16%	15.32 nmol/h/mL	-24%	164.24 mg/dL	-23%	inhibition [5]: 30%
CCc1cc(C(c2c[nH]c3ccc(OC)cc23)c2c[nH]c3ccc(OC)cc23)cc2cc(C(=O)c3ccc(OC)cc3)oc12	146.88 mg/dL	-28%	132.63 mg/dL	32%	31%	Active	Active	Active	Active	-30%	-20%	-29%	-20%	-29%	-22%	18%	15.58 nmol/h/mL	-28%	155.59 mg/dL	-29%	inhibition [5]: 27%; Activity (Rattus norvegicus [22]): Dose-dependent effect; Activity (Rattus norvegicus [23]): Dose-dependent effect; Activity (Rattus norvegicus [24]): Dose-dependent effect
Oc1ncnc2[nH]ncc12					51%																
CCCc1cc(C(c2c[nH]c3ccc(OC)cc23)c2c[nH]c3ccc(OC)cc23)cc2cc(C(=O)c3ccc(OC)cc3)oc12	159.29 mg/dL	-24%	139.99 mg/dL			Active	Active	Active	Active	-24%	-16%	-26%	-18%	-24%	-17%	16%	15.32 nmol/h/mL	-23%	166.4 mg/dL	-23%	
COc1ccc(C(=O)c2cc3cc(C(c4c[nH]c5ccc(OC)cc45)c4c[nH]c5ccc(OC)cc45)cc(C(C)(C)C)c3o2)cc1	159.29 mg/dL	-24%	139.99 mg/dL			Active	Active	Active	Active	-24%	-21%	-23%	-20%	-27%	-20%	17%	15.45 nmol/h/mL	-23%	166.4 mg/dL	-23%	

Reference: ChEMBL document CHEMBL2424556, “Hybrid benzofuran-bisindole derivatives: new prototypes with promising anti-hyperlipidemic activities” (2013)
